Measurements: ChEMBL document CHEMBL1130139, “Synthesis and activity of 6-substituted purine linker amino acid immunostimulants” (1997)
Values joined by “and” are separate entries in the source; they are usually repeats but may differ in a detail not shown here. Equal entries are not always repeated.

Columns and labels:
Assay type in all cases: functional
Mus musculus [1] = species on record: Mus musculus; assay: In vitro cytotoxic T-Lymphocyte (CTL) activity relative to interleukin 2 was obtained at a concentration of 10 e -7 M(++ represents 41 - 60% of interleukin 2)
In short: (§1)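 Splenocytes from 6- to 8-week-old female C57BL/6 and irradiated (3000 rads) DBA/2 mice, 10⁷ cells, were cultured together in RPMI 1640 with 10% FCS. Culture ran 120 h at 37 °C in 5% CO₂, with [³H]thymidine pulse of an aliquot. Percent specific lysis was scaled to IL 2 (taken as 100%) and scored 0 to ++++ in 20% bands.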

Mus musculus [2] = species on record: Mus musculus; assay: In vitro cytotoxic T-Lymphocyte (CTL) activity relative to interleukin 2 was obtained at a concentration of 10 e -97M(++ represents 41 - 60% of interleukin 2); in short: as §1
Mus musculus [3] = species on record: Mus musculus; assay: In vitro cytotoxic T-Lymphocyte (CTL) activity relative to interleukin 2 was obtained at a concentration of 10 e -5 M(+ represents 21 - 40% of interleukin 2); in short: as §1
Mus musculus [4] = species on record: Mus musculus; assay: In vitro cytotoxic T-Lymphocyte (CTL) activity relative to interleukin 2 was obtained at a concentration of 10 e -7 M(+ represents 21 - 40% of interleukin 2); in short: as §1
Mus musculus [5] = species on record: Mus musculus; assay: In vitro cytotoxic T-Lymphocyte (CTL) activity relative to interleukin 2 was obtained at a concentration of 10 e -9 M(++ represents 41 - 60% of interleukin 2); in short: as §1
Mus musculus [6] = species on record: Mus musculus; assay: In vitro cytotoxic T-Lymphocyte (CTL) activity relative to interleukin 2 was obtained at a concentration of 10 e -7 M(++ represents 21 - 40% of interleukin 2); conditions: in the assay text read “+ represents” for “++ represents”; in short: as §1
Mus musculus [7] = species on record: Mus musculus; assay: In vitro cytotoxic T-Lymphocyte (CTL) activity relative to interleukin 2 was obtained at a concentration of 10 e -7 M (++ represents 41 - 60% of interleukin 2); in short: as §1
Mus musculus [8] = species on record: Mus musculus; assay: In vitro cytotoxic T-Lymphocyte (CTL) activity relative to interleukin 2 was obtained at a concentration of 10 e -5 M (+ represents 21 - 40% of interleukin 2); in short: as §1
Mus musculus [9] = species on record: Mus musculus; assay: In vitro cytotoxic T-Lymphocyte (CTL) activity relative to interleukin 2 was obtained at a concentration of 10 e -7 M(++ +represents 61 - 80% of interleukin 2); in short: as §1
Mus musculus [10] = species on record: Mus musculus; assay: In vitro cytotoxic T-Lymphocyte (CTL) activity relative to interleukin 2 was obtained at a concentration of 10 e -7 M(++++ represents 81 - 100% of interleukin 2); in short: as §1
Mus musculus [11] = species on record: Mus musculus; assay: In vitro cytotoxic T-Lymphocyte (CTL) activity relative to interleukin 2 was obtained at a concentration of 10 e -5 M(++ represents 41 - 60% of interleukin 2); in short: as §1
Mus musculus [12] = assay: In vivo spleen immunophenotyping (CD8+CD45+ cells) assay was performed by injecting 0 mg/Kg of compound intraperitoneally in mice
In short: (§2)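 Female 6- to 8-week-old C57BL/6 mice were dosed ip once daily for one, four or nine consecutive days, drug in physiological saline. For single dosing, groups of seven were used. Blood and spleen cells were ACK-lysed (pH 7.3, 5 min) and PBS-washed, then stained 45 min on ice with FITC/PE surface-marker antibodies. Cells were fixed in 1% paraformaldehyde and read by flow cytometry as relative subset percentages.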

Mus musculus [13] = assay: In vivo blood immunophenotyping (CD4+CD45+ cells) assay was performed by injecting 25 mg/Kg of compound intraperitoneally in mice; in short: as §2
Mus musculus [14] = assay: In vivo immunophenotyping (CD4-CD8- cells) assay was performed by injecting 50 mg/Kg of compound intraperitoneally in mice and blood is collected; in short: as §2
Mus musculus [15] = assay: In vivo blood immunophenotyping (NK+CD3- cells) assay was performed by injecting 25 mg/Kg of compound intraperitoneally in mice; in short: as §2
Mus musculus [16] = assay: In vivo spleen immunophenotyping (TCR cells) assay was performed by injecting 25 mg/Kg of compound intraperitoneally in mice; in short: as §2
Mus musculus [17] = assay: In vivo immunophenotyping (CD4-CD8- cells) assay was performed by injecting 0 mg/Kg of compound intraperitoneally in mice and blood is collected; in short: as §2
Mus musculus [18] = assay: In vivo blood immunophenotyping (CD4-CD11b+ cells) assay was performed by injecting 0 mg/Kg of compound intraperitoneally in mice; in short: as §2
Mus musculus [19] = assay: In vivo immunophenotyping (CD4+ cells) assay was performed by injecting 0 mg/Kg of compound intraperitoneally in mice and blood is collected; in short: as §2
Mus musculus [20] = assay: In vivo blood immunophenotyping (NK+CD3- cells) assay was performed by injecting 0 mg/Kg of compound intraperitoneally in mice; in short: as §2
Mus musculus [21] = assay: In vivo blood immunophenotyping (CD4+CD45+ cells) assay was performed by injecting 100 mg/Kg of compound intraperitoneally in mice; in short: as §2
Mus musculus [22] = assay: In vivo blood immunophenotyping (CD4+CD45+ cells) assay was performed by injecting 0 mg/Kg of compound intraperitoneally in mice; in short: as §2
Mus musculus [23] = assay: In vivo spleen immunophenotyping (CD8+CD45+ cells) assay was performed by injecting 25 mg/Kg of compound intraperitoneally in mice; in short: as §2
Mus musculus [24] = assay: In vivo spleen immunophenotyping (Ly5 cells) assay was performed by injecting 50 mg/Kg of compound intraperitoneally in mice; in short: as §2
Mus musculus [25] = assay: In vivo blood immunophenotyping (NK+CD3+ cells) assay was performed by injecting 25 mg/Kg of compound intraperitoneally in mice; in short: as §2
Mus musculus [26] = assay: In vivo spleen immunophenotyping (CD8+CD45+ cells) assay was performed by injecting 100 mg/Kg of compound intraperitoneally in mice; in short: as §2
Mus musculus [27] = assay: In vivo blood immunophenotyping (CD8+CD45+ cells) assay was performed by injecting 25 mg/Kg of compound intraperitoneally in mice; in short: as §2
Mus musculus [28] = assay: In vivo spleen immunophenotyping (CD8+CD45+ cells) assay was performed by injecting 50 mg/Kg of compound intraperitoneally in mice; in short: as §2
Mus musculus [29] = assay: In vivo spleen immunophenotyping (TCR cells) assay was performed by injecting 0 mg/Kg of compound intraperitoneally in mice; in short: as §2
Mus musculus [30] = assay: In vivo blood immunophenotyping (CD8+CD45+ cells) assay was performed by injecting 50 mg/Kg of compound intraperitoneally in mice; in short: as §2
Mus musculus [31] = assay: In vivo blood immunophenotyping (NK+CD3- cells) assay was performed by injecting 50 mg/Kg of compound intraperitoneally in mice; in short: as §2
Mus musculus [32] = assay: In vivo blood immunophenotyping (CD8+CD45+ cells) assay was performed by injecting 0 mg/Kg of compound intraperitoneally in mice; in short: as §2
Mus musculus [33] = assay: In vivo spleen immunophenotyping (Ly5 cells) assay was performed by injecting 25 mg/Kg of compound intraperitoneally in mice; in short: as §2
Mus musculus [34] = assay: In vivo immunophenotyping (CD4-CD8- cells) assay was performed by injecting 25 mg/Kg of compound intraperitoneally in mice and blood is collected; in short: as §2
Mus musculus [35] = assay: In vivo blood immunophenotyping (CD4-CD11b+ cells) assay was performed by injecting 25 mg/Kg of compound intraperitoneally in mice; in short: as §2
Mus musculus [36] = assay: In vivo immunophenotyping (CD4-CD8- cells) assay was performed by injecting 100 mg/Kg of compound intraperitoneally in mice and blood is collected; in short: as §2
Mus musculus [37] = assay: In vivo blood immunophenotyping (CD8+CD45+ cells) assay was performed by injecting 100 mg/Kg of compound intraperitoneally in mice; in short: as §2
Mus musculus [38] = assay: In vivo blood immunophenotyping (CD4-CD11b+ cells) assay was performed by injecting 50 mg/Kg of compound intraperitoneally in mice; in short: as §2
Mus musculus [39] = assay: In vivo spleen immunophenotyping (Ly5 cells) assay was performed by injecting 0 mg/Kg of compound intraperitoneally in mice; in short: as §2
Mus musculus [40] = assay: In vivo blood immunophenotyping (NK+CD3+ cells) assay was performed by injecting 50 mg/Kg of compound intraperitoneally in mice; in short: as §2
Mus musculus [41] = assay: In vivo blood immunophenotyping (CD4+CD45+ cells) assay was performed by injecting 50 mg/Kg of compound intraperitoneally in mice; in short: as §2
Mus musculus [42] = assay: In vivo spleen immunophenotyping (TCR cells) assay was performed by injecting 50 mg/Kg of compound intraperitoneally in mice; in short: as §2
Mus musculus [43] = assay: In vivo blood immunophenotyping (NK+CD3+ cells) assay was performed by injecting 0 mg/Kg of compound intraperitoneally in mice; in short: as §2

CC1CN1c1ncnc2c1ncn2CCCCCOC(=O)N[C@@H](CCCNC(=N)N)C(=O)O (stereo partly drawn)
CTL activity (Mus musculus [1]): 41 - 60% of interleukin 2

CN(C)c1ncnc2c1ncn2CCCCCCOC(=O)N[C@@H](CCCNC(=N)N)C(=O)O
CTL activity (Mus musculus [1]): 41 - 60% of interleukin 2

CN(C)c1ncnc2c1ncn2CCCCCNC(=O)OCCCCCn1cnc2c(N(C)C)ncnc21
CTL activity (Mus musculus [1]): 41 - 60% of interleukin 2

CN(C)c1ncnc2c1ncn2CCCCCO
CTL activity (Mus musculus [2]): 41 - 60% of interleukin 2

CN(C)c1ncnc2c1ncn2CCCCCOC(=O)CCN
CTL activity (Mus musculus [1]): 41 - 60% of interleukin 2

CN(C)c1ncnc2c1ncn2CCCCCOC(=O)NC(CCCNC(N)=O)C(=O)O (stereo not drawn)
CTL activity (Mus musculus [3]): 21 - 40% of interleukin 2

CN(C)c1ncnc2c1ncn2CCCCCOC(=O)NCC(=O)O
CTL activity (Mus musculus [4]): 21 - 40% of interleukin 2

CN(C)c1ncnc2c1ncn2CCCCOC(=O)N[C@@H](CCCNC(=N)N)C(=O)O
CTL activity (Mus musculus [5]): 41 - 60% of interleukin 2

CN(C)c1ncnc2c1ncn2C[C@H]1CC[C@@H](COC(=O)N[C@@H](CCCNC(=N)N)C(=O)O)CC1
CTL activity (Mus musculus [3]): 21 - 40% of interleukin 2

CN(C)c1ncnc2c1ncn2C[C@H]1CC[C@H](COC(=O)N[C@@H](CCCNC(=N)N)C(=O)O)CC1
CTL activity (Mus musculus [1]): 41 - 60% of interleukin 2

N=C(N)NCCC[C@@H](NC(=O)OCCCCCn1cnc2c(O)ncnc21)C(=O)O
CTL activity (Mus musculus [1]): 41 - 60% of interleukin 2

N=C(N)NCCC[C@H](NC(=O)OCCCCCn1cnc2c(N3CCC3)ncnc21)C(=O)O
CTL activity (Mus musculus [6]): 21 - 40% of interleukin 2

N=C(N)NCCC[C@H](NC(=O)OCCCCCn1cnc2c(NC3CC3)ncnc21)C(=O)O
CTL activity (Mus musculus [6]): 21 - 40% of interleukin 2

CN(C)c1ncnc2c1ncn2CCSCCOC(=O)NC(CCCNC(=N)N)C(=O)O (single isomer, unassigned)
CTL activity (Mus musculus [7]): 41 - 60% of interleukin 2

CNc1ncnc2c1ncn2CCCCCOC(=O)NC(CCCNC(=N)N)C(=O)O (single isomer, unassigned)
CTL activity (Mus musculus [8]): 21 - 40% of interleukin 2

N=C(N)NCCCC(NC(=O)OCCCCCn1cnc2c(N)ncnc21)C(=O)O (single isomer, unassigned)
CTL activity (Mus musculus [9]): +
CTL activity (Mus musculus [4]): 21 - 40% of interleukin 2

N=C(N)NCCCC(NC(=O)OCCCCCn1cnc2c(NN)ncnc21)C(=O)O (single isomer, unassigned)
CTL activity (Mus musculus [10]): ++

N=C(N)NCCCC(NC(=O)OCCCCCn1cnc2c(O)ncnc21)C(=O)O (single isomer, unassigned)
CTL activity (Mus musculus [1]): 41 - 60% of interleukin 2

N=C(N)NCCCC(NC(=O)OCCCCCn1cnc2c(S)ncnc21)C(=O)O (single isomer, unassigned)
CTL activity (Mus musculus [4]): 21 - 40% of interleukin 2

N=C(N)NCCCC(NC(=O)OCCCCCn1cnc2cncnc21)C(=O)O (single isomer, unassigned)
CTL activity (Mus musculus [11]): 41 - 60% of interleukin 2

CN(C)c1ncnc2c1ncn2CCCCCOC(=O)N[C@@H](CCCNC(=N)N)C(=O)O [BCH-1393]
Mean (Mus musculus [12]): 7.81
Mean (Mus musculus [13]): 18.5
Mean (Mus musculus [14]): 74.7
Mean (Mus musculus [15]): 5.9
Mean (Mus musculus [16]): 39.8
Mean (Mus musculus [17]): 65.9
Mean (Mus musculus [18]): 9.6
Mean (Mus musculus [19]): 20.9 and 8.1
Mean (Mus musculus [20]): 6.01
Mean (Mus musculus [21]): 20.6
Mean (Mus musculus [22]): 17.5
Mean (Mus musculus [23]): 7.46
Mean (Mus musculus [24]): 50.4
Mean (Mus musculus [25]): 5.84
Mean (Mus musculus [26]): 9.13
Mean (Mus musculus [27]): 11.7 and 8.39
Mean (Mus musculus [28]): 8.92
Mean (Mus musculus [29]): 38.9
Mean (Mus musculus [30]): 10.1 and 9.06
Mean (Mus musculus [31]): 8.14
Mean (Mus musculus [32]): 8.25 and 6.9
Mean (Mus musculus [33]): 54.1
Mean (Mus musculus [34]): 70.7
Mean (Mus musculus [35]): 13.7
Mean (Mus musculus [36]): 82.1
Mean (Mus musculus [37]): 9.96
Mean (Mus musculus [38]): 9.68
Mean (Mus musculus [39]): 55.5
Mean (Mus musculus [40]): 3.25
Mean (Mus musculus [41]): 22.1
Mean (Mus musculus [42]): 45.1
Mean (Mus musculus [43]): 3.43
